Source: PubChem
This is a sample that favours compounds with a hit; in the whole collection about 1.3% have one here.
PAD4 inh = inhibitors of human PAD4. Q9UM07. recombinant PAD4, RCA probe fluorescence polarization. inhibition, % at 6.36 µM. hit rate 0.41% among 330,000. AID 485272;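 active = percent inhibition above a cutoff equal to the mean of all tested compounds plus 3 SD, cut at about 15% in these data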;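 also: 0% = PAD4 with RCA probe and DMSO and 100% = probe without PAD4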
RBBP9 inhibitor = blocks human serine hydrolase RBBP9. O75884. recombinant RBBP9, FP-Rh probe fluorescence polarization. inhibition, % at 7.94 µM. hit rate 0.2% among 220,000;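 active = inhibition above the campaign mean of all tested compounds plus 3 SD, cut at about 14% in these data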;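 also: plate controls were DMSO wells with RBBP9 for no effect and wells lacking RBBP9 protein for full effect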
Target sequence (O75884 whole entry, looked up): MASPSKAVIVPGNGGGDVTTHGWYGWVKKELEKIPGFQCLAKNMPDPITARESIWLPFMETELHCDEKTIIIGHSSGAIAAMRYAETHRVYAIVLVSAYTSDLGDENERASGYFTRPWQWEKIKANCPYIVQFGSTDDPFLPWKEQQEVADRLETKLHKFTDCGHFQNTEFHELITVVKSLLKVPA
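System: RBBP9 protein / Buffer or medium: Tris/NaCl buffer pH 8.0 with 0.1% Pluronic / Probe or stimulus: Serine-hydrolase probe FP-Rh, 375 nM pre-mixing / Dosing: 7.94 µM single dose, 0.794% DMSO / Times: enzyme-compound preincubation 30 min, then probe labeling 45 min, 25 °C / Technique: fluorescence polarization (mP), excitation 525 nm, emission 598 nm / Replication: singlicate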
Fam108B counter = blocks mouse Fam108B hydrolase in RBBP9 counter-screen | AID 1947 | recombinant Fam108B, FP-Rh probe fluorescence polarization | hit rate 0.33% among 300,000 | inhibition, % at 9.51 µM;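 active = inhibition above the screen mean inhibition plus 3 SD, computed separately per campaign, cut at about 18% in these data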;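 also: inhibitors lower polarization as less probe binds the enzyme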
LYPLA2 counter = counter-screen for PME1 inhibitors: inhibitors of human LYPLA2; O95372; recombinant LYPLA2, FP-Rh probe fluorescence polarization; inhibition, % at 5.9 µM; hit rate 0.38% among 320,000; AID 2177;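 active = inhibition above the screen-wide mean plus 3 SD, limit set per campaign, cut at about 26% in these data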;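 also: 0% = LYPLA2 with DMSO and 100% = wells lacking LYPLA2 enzyme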
LYPLA1 inh = LYPLA1 (human) inhibition in PME1 counter-screen | O75608 | recombinant LYPLA1, FP-Rh probe fluorescence polarization | inhibition, % at 5.9 µM | hit rate 0.16% among 320,000 | AID 2174;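 active = inhibition above the mean of all tested compounds plus 3 SD, set per campaign, cut at about 14% in these data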;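 also: inhibitors block serine hydrolase probe labeling of LYPLA1 so polarization falls; 0% = enzyme with DMSO and 100% = wells lacking LYPLA1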
PME-1 inh = blocks human protein phosphatase methylesterase 1. inhibition, % at 5.9 µM. AID 2130. hit rate 0.53% among 320,000. recombinant PME-1, FP-Rh probe fluorescence polarization;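 active = inhibition above the campaign mean of all compounds plus 3 SD, cut at about 26% in these data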;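 also: competitive labeling of PME-1 active site by serine hydrolase directed probe; 0% = PME-1 with DMSO and 100% = wells lacking PME-1 enzyme; inhibitors block probe labeling so polarization falls and inhibition rises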
Target sequence (Q9Y570 whole entry, looked up): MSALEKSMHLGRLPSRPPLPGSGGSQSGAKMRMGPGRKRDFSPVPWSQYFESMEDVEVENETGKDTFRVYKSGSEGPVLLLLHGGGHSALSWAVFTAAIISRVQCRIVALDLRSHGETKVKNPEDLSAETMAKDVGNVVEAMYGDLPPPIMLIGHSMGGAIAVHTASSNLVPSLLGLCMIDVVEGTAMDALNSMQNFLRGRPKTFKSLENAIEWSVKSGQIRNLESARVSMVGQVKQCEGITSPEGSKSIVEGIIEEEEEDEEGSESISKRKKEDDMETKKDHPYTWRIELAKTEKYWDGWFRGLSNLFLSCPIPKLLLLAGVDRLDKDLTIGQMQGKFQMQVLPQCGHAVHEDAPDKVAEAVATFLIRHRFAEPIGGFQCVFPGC
LYPLA2 conf = LYPLA2 (human) inhibition, confirmation counter-screen. AID 2232. inhibition, % at 5.9 µM. hit rate 72% among 1,100. recombinant LYPLA2, FP-Rh probe fluorescence polarization. shares compounds with LYPLA2 counter;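 active = mean inhibition across replicates above the hit cutoff set in the primary screen, cut at about 26% in these data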;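 also: blocked labeling of the enzyme by serine hydrolase FP-Rh probe lowers polarization; 0% = enzyme with DMSO and 100% = wells lacking LYPLA2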
LYPLA2 gel ABPP = blocks human acyl-protein thioesterase 2 in gel ABPP; hit rate 30% among 150; AID 652029; rhLYPLA2 in mouse brain proteome, gel ABPP FP-Rh; inhibition, % at 20 µM; shares compounds with LYPLA2 counter;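 active = inhibition of LYPLA2 enzyme probe labeling above about 50%, limit read from the data; inactive = inhibition below that limit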;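 also: loss of FP-Rh probe labeling of the LYPLA2 gel band measured as band density; 0% = DMSO only control band and 100% = blank gel background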
PAD4 FP conf = confirmation of human PAD4 inhibitors; shares compounds with PAD4 inh; recombinant PAD4, RCA probe fluorescence polarization; inhibition, % at 6.36 µM; hit rate 28% among 1,200; AID 488796;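 active = mean inhibition across replicates above the hit cutoff set by the earlier primary screen, cut at about 15% in these data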;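 also: inhibitors block active-site labeling by the probe so polarization falls; 0% = PAD4 with probe and DMSO and 100% = probe without PAD4 enzyme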
Starred values were filed as active, the others as inactive; nt = no result shown.

SMILES | PAD4 inh | RBBP9 inhibitor | Fam108B counter | LYPLA2 counter | LYPLA1 inh | PME-1 inh | LYPLA2 conf | others
CC(=O)Nc1nc(C)c(-c2nc3ccc([N+](=O)[O-])cc3[nH]2)s1 | 1 | nt | 3 | -1 | -1 | -4 | nt
CCOc1ccc(-n2c(=S)sc3c(=O)n(-c4ccccc4)c(SC)nc32)cc1 | 4 | nt | 0 | 56* | -4 | -6 | -2
CC(=O)c1cccc(NC(=O)CSC(=O)c2ccccc2)c1 | 15* | -6 | -1 | 8 | 4 | 9 | nt | PAD4 FP conf=18*
Cc1cc(C(=O)CSc2nc(N)cc(=O)[nH]2)c(C)n1CC1CCCO1 (stereo not drawn) | 28* | nt | nt | nt | nt | nt | nt | PAD4 FP conf=15*
CCCCCCCCCCCCN1[C@@H](CC(=O)O)c2cc(F)ccc2S1(=O)=O | 0 | nt | 1 | 58* | 10 | 2 | 58* | LYPLA2 gel ABPP=35
CNC(=S)N/N=C/c1cc(Br)cc(Br)c1O | -3 | -10 | 16 | 5 | 4 | 13 | nt
COc1ccc(S(=O)(=O)CCC(=O)N2CCN(c3ccc([N+](=O)[O-])cc3)CC2)cc1 | -2 | nt | -1 | 55* | 9 | 3 | 58* | LYPLA2 gel ABPP=25
COc1ccc(S(=O)(=O)Nc2cc(SCC(=O)O)c(O)c3ccccc23)cc1 | 35* | nt | 18 | 28* | 5 | 23 | 28* | PAD4 FP conf=-7
Cc1cc(C)cc(C(=O)NCC(=O)N2CCC(C(N)=O)CC2)c1 | 0 | nt | nt | nt | nt | nt | nt
Cc1ccc(C(=O)Nc2nc3ccccc3c(=O)s2)cc1 | 15* | -6 | 6 | -5 | -1 | -1 | nt | PAD4 FP conf=-4
O=c1[nH]c(=O)n(C2CCCO2)cc1Br (stereo not drawn) | -9 | 2 | -10 | -1 | 0 | 0 | nt
CCC(=O)Oc1ccc(-c2cnc3ccccc3n2)cc1 | 20* | -2 | 5 | 2 | -3 | -3 | nt | PAD4 FP conf=9
O=C(c1cnn2c(C(F)F)cc(-c3ccccc3)nc12)N1CCCCC1c1cccnc1 (stereo not drawn) | -5 | -5 | 5 | -2 | 1 | -2 | nt
COc1ccc2ccc3c(c2c1)N=CC1(O3)N(C)c2ccccc2C1(C)C (stereo not drawn) | 59* | 6 | 3 | 8 | 0 | 9 | nt | PAD4 FP conf=6
O=C1CC(Nc2ccc(N3CCOCC3)cc2)C(=O)N1c1ccccc1 (stereo not drawn) | 7 | 5 | -4 | -6 | 2 | -3 | nt
CCN(CC(=O)NCc1cccs1)C(=O)c1cc(S(=O)(=O)N2CCOCC2)ccc1C | 0 | -3 | 2 | 29* | -4 | 4 | -2
COc1ccc(Cl)cc1NC(=O)c1noc(C)c1[N+](=O)[O-] | -1 | nt | 2 | 28* | -1 | 3 | 36*
CC(=O)c1ccc(N2CCN(C(=O)c3ccc4ccccc4n3)CC2)cc1 | -3 | 5 | 2 | 1 | -1 | -2 | nt
CCCCCCCCCCCCCCCC[n+]1cccc2ccccc21 | 7 | 0 | 13 | 32* | 8 | 9 | 57*
O=C(CCNC(=O)c1ccc(Cl)cc1)Nc1ccccc1N1CCCCC1 | 4 | nt | 1 | -4 | 0 | -4 | nt
CCCCCCC1CC(CC(=O)Nc2ccc([N+](=O)[O-])cc2)C(=O)O1 (stereo not drawn) | -4 | 3 | -5 | 34* | 1 | 5 | 28*
O=C(/C=C/c1c(F)cccc1Cl)NCCCN1CCOCC1 | 1 | nt | 1 | 0 | -3 | 2 | nt
Cc1cccc(C)c1NC(=O)c1cccc2c1-c1ccccc1C2=O | -2 | -1 | 0 | 8 | 1 | -1 | nt
Cc1cccc(NC(=S)N(CCCN2CCOCC2)C(C)c2cc3ccccc3o2)c1C (stereo not drawn) | -3 | 4 | 7 | 6 | 5 | 3 | nt
O=C(/C=C/c1ccco1)N(Cc1ccccc1F)C1CCS(=O)(=O)C1 (stereo not drawn) | 1 | nt | 0 | 7 | 3 | -5 | nt
SMILES | PAD4 inh | RBBP9 inhibitor | Fam108B counter | LYPLA2 counter | LYPLA1 inh | PME-1 inh | LYPLA2 conf | others
Cc1ccc(NC(=O)CN2CCCCCC2)cc1[N+](=O)[O-] | -2 | 7 | 3 | 0 | 0 | -2 | nt
COc1cccc(-c2cc(C(=O)Nc3c(C)nn(Cc4ccccc4)c3C)no2)c1 | -3 | -7 | 1 | 56* | 8 | 2 | 45*
COc1ccccc1CNC(=O)COC(=O)c1ccc2c(=O)n3c(nc2c1)CCCCC3 | 4 | nt | nt | 7 | 1 | 23 | nt
Cn1c(=O)[nH]c(=O)c2c1nc(N1CCOCC1)n2CCc1ccccc1 | 3 | -5 | -2 | -7 | -4 | 1 | nt
Cc1ccc(CNC(=O)COC(=O)CCC(=O)c2cccs2)cc1 | -3 | -6 | 1 | 5 | 3 | -6 | nt
CC(=O)N1CCN(S(=O)(=O)c2cccc(C(=O)OCC(=O)N(CCC#N)c3ccc(F)cc3)c2)CC1 | 29* | nt | nt | 24 | 14 | 19 | nt | PAD4 FP conf=3
CN1CCN(NS(=O)(=O)c2cccs2)CC1 | -2 | 0 | -2 | -2 | 2 | -4 | nt
NC(=O)c1oc2ccccc2c1NC(=O)C1CC(=O)N(c2ccccc2)C1 (stereo not drawn) | 18* | nt | 0 | 9 | 1 | 6 | nt | PAD4 FP conf=27*
CCOc1cccc(Nc2ccc([N+](=O)[O-])cn2)c1 | 3 | nt | 3 | 28* | 4 | 0 | 21
O=C1C2CCCCN2C(=O)N1CCCCN1CCN(c2ccc([N+](=O)[O-])cc2)CC1 (stereo not drawn) | 4 | -1 | 4 | 31* | 6 | 1 | 16
Cc1ccc(CN(C(=O)c2ccco2)C(C(=O)NC2CCCC2)c2cccnc2)cc1 (stereo not drawn) | -5 | 1 | 3 | 1 | 2 | -5 | nt
O=[N+]([O-])c1ccc(O)c(/C=N/Nc2ccccc2Cl)c1 | 6 | -8 | 4 | 5 | 6 | 5 | nt
CCCCCCC1CCC(C(=O)Nn2c(C)nc3ccccc3c2=O)CC1 (stereo not drawn) | 4 | -11 | -4 | 46* | 1 | 0 | 37*
COc1cccc(NC(=O)CN2C(=O)COc3ccc(Cl)cc32)c1 | -3 | -9 | 2 | 45* | 2 | 1 | 46*
C/C(=N\Nc1cccc([N+](=O)[O-])c1)c1cc(F)ccc1O | -3 | -9 | 4 | 5 | 4 | 17 | nt
Cc1cc(C)cc(NC(=O)Nc2ccc(Cl)cn2)c1 | -1 | -4 | 0 | -2 | -1 | 1 | nt
